Laboratory results published in ChEMBL document CHEMBL4673174, “meta-Substituted benzenesulfonamide: a potent scaffold for the development of metallo-beta-lactamase ImiS inhibitors” (RSC Med Chem, 2020).
Converted amounts (≈) assume the structure as drawn. The source made the active and inactive calls. The calls are words filed in the database; no cut-off is given here.

Assays:
Bacteria [1] = test: Inhibition of bacterial NDM-1 expressed in Escherichia coli BL21 (DE3) at 20 uM using cefazolin as substrate by spectrometry analysis relative to control
Method in brief: (§1)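 Purified L1 or NDM-1; cefazolin (40 μM) substrate, hydrolysis monitored at 262 nm by UV-vis. Inhibitor at 20 μM. Initial rates with and without inhibitor measured in triplicate and averaged; percent inhibition = uninhibited activity (100%) minus residual activity.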

Bacteria [2] = test: Inhibition of bacterial ImiS expressed in Escherichia coli BL21 (DE3) at 20 uM using imipenem as substrate by spectrometry analysis relative to control
Method in brief: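 Purified ImiS with imipenem (40 μM) in 30 mM Tris pH 7.0; inhibitor at 20 μM, DMSO below 0.5%. Hydrolysis followed at 300 nm by UV-vis; initial rates in triplicate, averaged. Percent inhibition = activity without inhibitor (100%) minus residual activity.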

Bacteria [3] = test: Inhibition of beta-lactamase ImiS (unknown origin) expressed in Escherichia coli BL21 (DE3) assessed as potentiation of meropenem induced antibacterial activity by measuring meropenem MIC at 64 ug/ml incubated for 16 hrs by CLSI broth microdilution method (reference value: 64 ug/ml); conditions: dose 64.0 µg/ml
Bacteria [4] = test: Inhibition of bacterial L1 expressed in Escherichia coli BL21 (DE3) at 20 uM using cefazolin as substrate by spectrometry analysis relative to control; method in brief: as §1
[5] = Inhibition of bacterial ImiS expressed in Escherichia coli BL21 (DE3) using imipenem as substrate preincubated for 3 hrs with enzyme followed by substrate addition by spectrometry analysis; set-up: species or system Bacteria
Method in brief: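 Purified ImiS preincubated 3 h with inhibitor (six concentrations, 0.01–20 μM; DMSO below 0.5%) in 30 mM Tris pH 7.0, 25 °C; imipenem 40 μM. Hydrolysis read at 300 nm, rates in triplicate. IC50 from linear fit of mean percent inhibition against inhibitor concentration.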

Bacteria [6] = test: Inhibition of beta-lactamase ImiS (unknown origin) in expressed Escherichia coli BL21 (DE3) assessed as potentiation of imipenem induced antibacterial activity by measuring imipenem MIC at 64 ug/ml incubated for 16 hrs by CLSI broth microdilution method (reference value: 16 ug/ml); conditions: dose 64.0 µg/ml
Method in brief: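 E. coli BL21 (DE3) carrying pET26b-ImiS grown in MH broth to OD600 0.5, diluted to 1 × 10^5 CFU mL–1. CLSI broth dilution; imipenem serially diluted, inhibitor at 64 μg mL–1 stock.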

[7] = Cytotoxicity against mouse L929 cells assessed as cell viability up to 200 uM measured after 48 hrs by MTT assay; format: cell-based; conditions: read-out: Activity
[8] = Mixed type inhibition of bacterial ImiS using varying levels of imipenem as substrate assessed as hydrolysis by Line weaver Burk plot analysis; set-up: species or system Bacteria
Method in brief: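 Initial imipenem hydrolysis rates by ImiS at 20, 40, 60, 80 and 100 μM substrate, inhibitor at 0, 1, 5 and 10 μM; 300 nm read-out, triplicate. Mode assigned from Lineweaver–Burk plots; Ki from fits of initial velocity against substrate concentration at each inhibitor level.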

Mus musculus [9] = test: In vivo inhibition of beta-lactamase ImiS (unknown origin) expressed in Escherichia coli BL21 (DE3) infected in Kunming mouse assessed as potentiation of meropenem-induced reduction in bacterial load in spleen at 10 mg/kg, ip administered after 2 hrs post infection and measured after 24 hrs; format: functional, organism-based
Method in brief: (§2)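 Kunming mice (male and female, 20 ± 2 g), six per group, infected ip with 200 μL E. coli BL21 (DE3)-ImiS suspension (OD600 = 1.0). At 2 h, single ip dose: PBS, meropenem 10 mg kg–1, inhibitor 10 mg kg–1, or meropenem plus inhibitor (each 10 mg kg–1). Euthanized 24 h post-infection; 0.1 g spleen and liver homogenized in 1 mL PBS, serially diluted, plated on LB agar for cfu.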

Mus musculus [10] = test: In vivo antibacterial activity against Escherichia coli BL21 (DE3) expressing ImiS infected in Kunming mouse assessed as reduction in bacterial load spleen at 10 mg/kg, ip administered after 2 hrs post infection and measured after 24 hrs; format: functional, organism-based; method in brief: as §2
Mus musculus [11] = test: In vivo inhibition of beta-lactamase ImiS (unknown origin) expressed in Escherichia coli BL21 (DE3) infected in Kunming mouse assessed as potentiation of meropenem-induced reduction in bacterial load in liver at 10 mg/kg, ip administered after 2 hrs post infection and measured after 24 hrs; format: functional, organism-based; method in brief: as §2
Escherichia coli [12] = test: In vivo antibacterial activity against Escherichia coli BL21(DE3) expressing ImiS infected in Kunming mouse assessed as reduction in bacterial load liver at 10 mg/kg, ip administered after 2 hrs post infection and measured after 24 hrs; format: functional, organism-based; method in brief: as §2
Bacteria [13] = test: Inhibition of bacterial ImiS expressed in Escherichia coli BL21 (DE3) by measuring hydrolysis of imipenem using imipenem as substrate preincubated for 3 hrs with enzyme followed by substrate addition by isothermal titration calorimetric method; conditions: dose microM 0.1-10, time 3.0 hrs
Method in brief: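 ITC, single-injection mode, 25 °C, 30 mM Tris with 0.5% DMSO. ImiS (100 nM) preincubated 3 h with inhibitor (0–10 μM), then one 38 μL injection of imipenem (0.5 mM); stirring 750 rpm. Heat flow (dq/dt) recorded every 1 s until return to baseline.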

Bacteria [14] = test: Inhibition of bacterial ImiS expressed in Escherichia coli BL21 (DE3) at 10 uM using imipenem as substrate by spectrometry analysis relative to control
Method in brief: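 Time and concentration dependence: ImiS incubated with inhibitor at 0.5, 1 or 5 μM over varying times, or over 0.01–10 μM for the inhibition curve; residual activity against imipenem measured spectrophotometrically at 300 nm in 30 mM Tris pH 7.0.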

Escherichia coli [15] = test: Antibacterial activity against Escherichia coli BL21 (DE3) assessed as inhibition of bacterial growth incubated for 16 hrs by CLSI broth microdilution method; format: functional

inhibition (Bacteria [1]) [%] | inhibition (Bacteria [2]) [%] | MIC (Bacteria [3]) [µg/mL] | inhibition (Bacteria [4]) [%] | IC50 [5] [µM] | MIC (Bacteria [6]) [µg/mL] | Ki [8] [µM] | inhibition (Bacteria [13]) | inhibition (Bacteria [14]) [%] | SMILES | viability at 48 h [7] [%] | inhibition (Mus musculus [9]) | Activity (Mus musculus [10]) | inhibition (Mus musculus [11]) | Activity (Escherichia coli [12]) | MIC (Escherichia coli [15]) [µg/mL]
< 20 | > 70 | 16 | < 20 | 0.86 | 4 |  |  |  | NS(=O)(=O)c1cccc(NC(=O)c2cccc([N+](=O)[O-])c2)c1 |  |  |  |  |  | 
< 20 | > 70 | 32 | < 20 | 4.1 | 8 |  |  |  | NS(=O)(=O)c1ccc(NC(=O)CC(c2ccccc2)c2ccccc2)cc1 |  |  |  |  |  | 
< 20 | > 70 | 16 | < 20 | 0.23 | 4 |  |  |  | CC(C)(C)c1ccc(C(=O)Nc2cccc(S(N)(=O)=O)c2)cc1 |  |  |  |  |  | 
 |  | 32 |  | 6.8 | 8 |  |  |  | CCN(CC)c1ccc2c(-c3ccccc3C(=O)Oc3ccc(S(N)(=O)=O)cc3)c3ccc(=[N+](CC)CC)cc-3oc2c1 |  |  |  |  |  | 
< 20 | > 70 | 32 | < 20 | 2.7 | 8 |  |  |  | NS(=O)(=O)c1ccc(NC(=O)c2cccc(Br)c2)cc1 |  |  |  |  |  | 
< 20 | > 70 | 16 | < 20 | 0.31 | 4 |  |  |  | NS(=O)(=O)c1cccc(NC(=O)c2ccc(C(F)(F)F)cc2)c1 |  |  |  |  |  | 
< 20 | > 70 | 16 | < 20 | 0.44 | 4 |  |  |  | NS(=O)(=O)c1cccc(NC(=O)c2ccc(Cl)cc2)c1 | > 80 |  |  |  |  | 
< 20 | > 70 | 32 | < 20 | 3.3 | 8 |  |  |  | CC(C)(C)c1ccc(C(=O)Nc2ccc(S(N)(=O)=O)cc2)cc1 |  |  |  |  |  | 
< 20 | > 70 | 32 | < 20 | 7.5 | 8 |  |  |  | NS(=O)(=O)c1ccc(NC(=O)c2ccccc2)cc1 |  |  |  |  |  | 
< 20 | > 70 | 32 | < 20 | 5.1 | 8 |  |  |  | NS(=O)(=O)c1ccc(NC(=O)c2ccc(Cl)cc2)cc1 | > 80 |  |  |  |  | 
< 20 | > 70 | 32 | < 20 | 3.5 | 8 |  |  |  | NS(=O)(=O)c1ccc(NC(=O)CCc2ccccc2)cc1 |  |  |  |  |  | 
< 20 | > 70 | 16 | < 20 | 0.14 | 4 |  |  |  | NS(=O)(=O)c1cccc(NC(=O)c2cccc(Br)c2)c1 |  |  |  |  |  | 
< 20 | > 70 | 32 | < 20 | 9.3 | 8 |  |  |  | NS(=O)(=O)c1ccc(NC(=O)c2ccc(C(F)(F)F)cc2)cc1 |  |  |  |  |  | 
< 20 | 95 | 16 | < 20 | 0.11 | 4 | 0.55 | Dose-dependent effect | 92 | COC(=O)c1ccc(C(=O)Nc2cccc(S(N)(=O)=O)c2)cc1 | > 80 | Active | inactive | Active | inactive | 
< 20 | > 70 | 32 | < 20 | 4.8 | 8 |  |  |  | NS(=O)(=O)c1ccc(NC(=O)c2cccc([N+](=O)[O-])c2)cc1 |  |  |  |  |  | 
 |  |  |  |  |  |  |  |  | C[C@@H](O)[C@H]1C(=O)N2C(C(=O)O)=C(SCCNC=N)C[C@H]12 [IMIPENEM ANHYDROUS] |  |  |  |  |  | 0.25 (≈ 0.835 µM)
< 20 | > 70 | 32 | < 20 | 4.6 | 8 |  |  |  | CC(C)(C)c1ccc(C(=O)Nc2ccccc2S(N)(=O)=O)cc1 | > 80 |  |  |  |  | 
< 20 | > 70 | 16 | < 20 | 0.16 | 4 |  |  |  | NS(=O)(=O)c1cccc(NC(=O)CCc2ccccc2)c1 |  |  |  |  |  | 
< 20 | > 70 | 32 | < 20 | 5.4 | 8 |  |  |  | NS(=O)(=O)c1ccccc1NC(=O)c1ccc(Cl)cc1 |  |  |  |  |  | 
< 20 | > 70 | 32 | < 20 | 7.3 | 8 | 8 |  |  | COC(=O)c1ccc(C(=O)Nc2ccc(S(N)(=O)=O)cc2)cc1 |  |  |  |  |  | 
< 20 | > 70 | 16 | < 20 | 0.15 | 4 |  |  |  | NS(=O)(=O)c1cccc(NC(=O)c2ccccc2)c1 |  |  |  |  |  | 
< 20 | > 70 | 32 | < 20 | 5.6 | 8 |  |  |  | NS(=O)(=O)c1ccc(NC(=O)c2ccc(O)cc2)cc1 |  |  |  |  |  | 
